ChEMBL document CHEMBL4138050, “Discovery of selective cystathionine β-synthase inhibitors by high-throughput screening with a fluorescent thiol probe” (Medchemcomm, 2017)
Calls of active or inactive are those of the source. The rule behind the calls is not given here.

Assays:
[1] = molecular target: T1, Cystathionine beta-synthase (Homo sapiens) (UniProt P35520); assay: Reversible inhibition of full-length GST-fused human CBS using cysteine/homocysteine as substrate assessed as decrease in H2S production at 100 uM preincubated for 1 hr followed by ultrafiltration for 5 times
T1 sequence (whole entry): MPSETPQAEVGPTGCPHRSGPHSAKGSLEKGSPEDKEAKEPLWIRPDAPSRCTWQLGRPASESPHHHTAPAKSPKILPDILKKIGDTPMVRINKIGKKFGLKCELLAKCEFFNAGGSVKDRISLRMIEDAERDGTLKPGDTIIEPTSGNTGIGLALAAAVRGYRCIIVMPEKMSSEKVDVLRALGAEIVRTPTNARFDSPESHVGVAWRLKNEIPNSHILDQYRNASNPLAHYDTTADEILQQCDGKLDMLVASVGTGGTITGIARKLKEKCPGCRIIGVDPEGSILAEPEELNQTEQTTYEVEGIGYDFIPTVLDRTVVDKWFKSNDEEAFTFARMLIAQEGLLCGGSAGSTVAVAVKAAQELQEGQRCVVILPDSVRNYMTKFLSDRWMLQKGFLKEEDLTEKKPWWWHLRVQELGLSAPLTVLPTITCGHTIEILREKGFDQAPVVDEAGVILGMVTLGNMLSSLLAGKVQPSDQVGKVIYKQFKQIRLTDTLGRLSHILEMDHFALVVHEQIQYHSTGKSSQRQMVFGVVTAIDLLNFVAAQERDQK

[2] = molecular target: T2, Cystathionine beta-synthase (Homo sapiens, UniProt P35520); assay: Inhibition of full-length GST-fused human CBS using cysteine/homocysteine as substrate assessed as decrease in H2S production preincubated for 3 mins in presence of homocysteine and lead nitrate followed by cysteine addition
T2 sequence (P35520 whole entry): T1 sequence (whole entry)
Summary of the method: (§1)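 The H2S-producing activity of the purified human enzyme was measured with cysteine and homocysteine as substrates in 50 mM HEPES, pH 7.4, with 0.4 mM lead nitrate (lead sulfide read-out).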

[3] = molecular target: T3, Cystathionine gamma-lyase (Homo sapiens, UniProt P32929); assay: Inhibition of N-terminal His-tagged CSE extracted from human HepG2 cells expressed in Escherichia coli BL21 (DE3) using cysteine as substrate assessed as decrease in H2S production preincubated for 3 mins in presence of lead nitrate followed by cysteine addition; summary of the method: as §1
T3 sequence (P32929 whole entry): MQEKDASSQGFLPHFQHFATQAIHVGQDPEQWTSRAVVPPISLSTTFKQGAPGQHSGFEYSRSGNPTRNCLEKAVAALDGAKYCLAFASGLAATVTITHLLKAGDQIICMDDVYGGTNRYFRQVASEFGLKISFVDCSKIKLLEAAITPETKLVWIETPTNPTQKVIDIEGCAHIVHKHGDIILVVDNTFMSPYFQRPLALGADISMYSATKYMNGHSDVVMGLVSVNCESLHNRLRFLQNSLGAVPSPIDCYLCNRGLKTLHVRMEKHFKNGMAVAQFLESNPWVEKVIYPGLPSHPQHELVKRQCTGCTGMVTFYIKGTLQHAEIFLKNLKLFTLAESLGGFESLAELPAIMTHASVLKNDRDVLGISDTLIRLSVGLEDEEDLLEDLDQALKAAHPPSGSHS

HT-29 = assay: Antiproliferative activity against human HT-29 cells assessed as decrease in cell viability after 24 hrs by CCK8 assay; assay type: functional, cell-based; details: HT-29, 24 h
Summary of the method: (§2)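 Viability of HT29 colon cancer cells and of NCM356 normal colon mucosal epithelial cells was measured across a concentration range and expressed relative to the control group. IC50 was taken from the dose–response curve. For HT29, values are means ± SD with n = 6.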

Homo sapiens = species: Homo sapiens; assay: Selectivity ratio of IC50 for N-terminal His-tagged CSE extracted from human HepG2 cells expressed in Escherichia coli BL21 (DE3) using cysteine as substrate assessed as decrease in H2S production to IC50 for full-length GST-fused human CBS using cysteine/homocysteine as substrate assessed as decrease in H2S production
[4] = molecular target: T3, Cystathionine gamma-lyase; assay: Inhibition of N-terminal His-tagged CSE extracted from human HepG2 cells expressed in Escherichia coli BL21 (DE3) using methylcysteine as substrate measured for 10 mins by CPM probe-based fluorescence assay
Summary of the method: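 Methanethiol release by purified human CSE was monitored continuously with 10 mM methylcysteine as substrate in 50 mM HEPES, pH 7.4. Thiol was trapped by the CPM fluorescent probe and read at 460 nm (excitation 400 nm). IC50 was taken from the dose–response curve.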

[5] = Antiproliferative activity against human NCM356 cells assessed as decrease in cell viability after 24 hrs by CCK8 assay; assay type: cell-based; summary of the method: as §2
[6] = molecular target: T2, Cystathionine beta-synthase; assay: Inhibition of full-length GST-fused human CBS using methylcysteine as substrate measured for 10 mins by CPM probe-based fluorescence assay
Summary of the method: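 Enzyme source: full-length wild-type hCBS, 2 μg per reaction. Substrate: 10 mM methylcysteine. Buffer: 50 mM HEPES, pH 7.4, with 15 μM CPM thiol probe. Read-out: CH3SH release, followed as fluorescence at 460 nm (excitation 400 nm) over 600 s. Screening positive control: 100 μM AOAA. Secondary screen: compounds at 50 μM.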

[7] = Selectivity index, ratio of IC50 for human NCM356 cells to IC50 for human HT-29 cells; assay type: toxicity; details: NCM356 cells versus HT-29 cells

inhibition [1]	IC50 [2]	IC50 [3]	IC50 (HT-29)	Ratio IC50 (Homo sapiens)	IC50 [4]	IC50 [6]	Structure (SMILES)	inhibition [3]	IC50 [5]	selectivity ratio [7]
Active	5.9 µM						Oc1ccc(-c2oc3cc(O)cc4c3c2-c2cc(O)cc3c2[C@H](c2cc(O)cc5c2[C@@H]4[C@H](c2ccc(O)cc2)O5)[C@@H](c2ccc(O)cc2)O3)cc1	Active		
Active	6.2 µM	> 400 µM	1.5 to 13.5 µM				C[C@@H]1O[C@@H](Oc2c(-c3ccc(O)cc3)oc3cc(O)cc(O)c3c2=O)[C@H](OC(=O)/C=C\c2ccc(O)cc2)[C@H](O)[C@H]1OC(=O)/C=C\c1ccc(O)cc1			
Active	8.1 µM			> 10			O=C(CCCCCCCCc1ccccc1)c1c(O)cc(O)cc1O			
Active	7.4 µM			> 10			Oc1cc(O)cc(CCC/C=C\CCCCCCCCCc2cc(O)cc(O)c2)c1			
	4 µM	4 µM	140 µM		0.57 µM	1 µM	NOCC(=O)O [CARBOXYMETHOXYLAMINE]		800 µM	
Active	11.5 µM	> 400 µM	≥ 50 µM				O=c1cc(-c2ccc(O)cc2)oc2c(-c3c(O)cc(O)c4c(=O)cc(-c5ccc(O)cc5)oc34)c(O)cc(O)c12 [CUPRESSUFLAVONE]			
Active	8.9 µM	> 400 µM	7.9 µM				COc1ccc(-c2cc(=O)c3c(O)cc(O)c(-c4cc(-c5cc(=O)c6c(O)cc(O)cc6o5)ccc4O)c3o2)cc1 [PODOCARPUSFLAVONE A]		36 µM	5
Active	9.2 µM	> 400 µM	1.5 µM				COc1ccc([C@H]2Oc3cc(O)cc(O)c3C(=O)[C@@H]2[C@H]2C(=O)c3c(O)cc(O)cc3O[C@@H]2c2ccc(O)cc2)cc1 [SIKOKIANIN C]		19 µM	10

Structure (SMILES)	inhibition [1]	IC50 [2]	IC50 [3]	IC50 (HT-29)	Ratio IC50 (Homo sapiens)	IC50 [4]	IC50 [6]	inhibition [3]	IC50 [5]	selectivity ratio [7]
Cc1cc(O)c2c(=O)c3c(O)cc(O)c4c5c(O)cc(O)c6c(=O)c7c(O)cc(C)c8c1c2c(c34)c(c78)c65 [HYPERICIN]	Active	3.1 µM			> 10					
O=c1c(O)c(-c2cc(O)c(O)c(O)c2)oc2cc(O)cc(O)c12 [MYRICETIN]	Active	18.8 µM						Active		
